Assay outcomes from PubChem.
Rows were chosen to be rich in hits. Some 1.7% of all compounds tested hit in one or more screens of this group.
HNF4A DNA FP: change in binding of human HNF4 alpha to DNA | activity change, % at 10 µM | HNF4a-FITC DNA binding, fluorescence polarization, 1 h | actives 0.3% (n = 360,000) | P41235 | AID 1224865; in the data active means activity change above about 30%, passing the limit was not always enough
TPT1 inhibitor: inhibitors of Candida albicans tRNA 2'-phosphotransferase TPT1. recombinant caTPT1, FP RNA substrate dephosphorylation. inhibition, % at 5 µM. actives 0.81% (n = 300,000). AID 1962;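 active means inhibition above the mean of all tested compounds plus 3 SD, set per screening campaign, cut at about 24% in these data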;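 further: plate controls were DMSO alone for no effect and ferristatin control at 100 nM for full effect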
IDE cell inh: cellular human IDE inhibition; inhibition, % at 5.59 µM; actives 0.41% (n = 320,000); P14735; HEK cells, FAbetaB cleavage, fluorescence polarization; AID 434962;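 active means percent inhibition above the average of all tested compounds plus 3 SD, set per screening campaign, cut at about 16% in these data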;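 further: IDE supplied by intact live HEK cells; FP after avidin binding of uncleaved biotin substrate so inhibition keeps polarization high; 0% = DMSO wells and 100% = 60 µM reference IDE inhibitor Ii1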
TbMetRS inhib: Trypanosoma brucei MetRS inhibition. actives 0.4% (n = 360,000). inhibition, % at 11.9 µM. AID 624268. purified T. brucei MetRS, ATP depletion, Kinase-Glo luminescence;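 active means inhibition above a per-plate cutoff of the control wells' mean inhibition plus 3 SD, cut at about 5.5% in these data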;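 further: 0% = DMSO wells median and 100% = median of wells with control inhibitor compound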
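Test system – parasite MetRS enzyme · Reagent – substrates ATP, L-methionine and bulk Escherichia coli tRNA · Doses – 11.9 µM compound single dose, 0.9% DMSO · Times – 15 min enzyme-compound preincubation, 2 h reaction, 10 min detection, 25 °C · Signal – Kinase-Glo luminescence, ATP depletion format · Controls – DMSO-only wells as low control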
CSN deneddyl inh: inhibitors of human CSN-mediated cullin deneddylation | Purified CSN, SCF-Nedd8-OG deneddylation, fluorescence polarization | inhibition, % at 12.5 µM | actives 0.38% (n = 360,000);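 active means pattern-corrected inhibition above about 35%, with an unprinted fluorescence ratio check between 0.5 and 1.5, limit read from the data, passing the limit was not always enough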;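 further: 0% = enzyme with substrate and 100% = substrate without enzyme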
Target sequence (Q92905 whole entry, looked up, one chain of several): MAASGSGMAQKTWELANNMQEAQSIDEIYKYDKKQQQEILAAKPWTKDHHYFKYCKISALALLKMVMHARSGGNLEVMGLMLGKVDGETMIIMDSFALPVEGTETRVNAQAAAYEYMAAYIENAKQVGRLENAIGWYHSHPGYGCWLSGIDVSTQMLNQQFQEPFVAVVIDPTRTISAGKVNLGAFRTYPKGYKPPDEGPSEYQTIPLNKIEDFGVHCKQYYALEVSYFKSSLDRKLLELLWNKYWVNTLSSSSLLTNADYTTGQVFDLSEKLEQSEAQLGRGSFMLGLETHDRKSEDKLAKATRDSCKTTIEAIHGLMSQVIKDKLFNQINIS
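Detection – fluorescence polarization · System – HEK293T-derived human Csn5 enzyme · Controls – substrate-only high control, full reaction low control · Timing – 90 min, room temperature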
IDE cell activ: boosts human insulin-degrading enzyme activity in HEK cells; P14735; FAbeta-B cleavage, fluorescence polarization; 0% vehicle, 100% cell-free pure enzyme wells; activation, % at 5.96 µM; actives 0.073% (n = 340,000); AID 493087;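 active means activation above the mean of all tested compounds plus 3 SD, set per screening campaign, cut at about 17% in these data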
TPT1 inh confirm: confirmation of Candida albicans TPT1 inhibitors; shares compounds with TPT1 inhibitor; recombinant caTPT1, fluorescence polarization, RNase T1 coupled; inhibition, % at 5 µM; actives 74% (n = 2,400); AID 2149;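 active means inhibition above the primary screen limit, the mean inhibition of all tested compounds plus 3 SD, cut at about 25% in these data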
RNase T1 inh: counter-screen for TPT1 inhibitors: inhibitors of Aspergillus oryzae RNase T1 | shares compounds with TPT1 inhibitor | RNase T1 cleavage, fluorescence polarization, 1536-well | inhibition, % at 5 µM | actives 83% (n = 2,400) | AID 2153;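 active means inhibition above the solvent-only control well mean plus 3 SD, limit set per screening run, cut at about 23% in these data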;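 further: plate controls were DMSO wells with enzyme for no effect and wells without RNase T1 for full effect; inhibitors block cleavage so intact labeled substrate keeps polarization high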
Target sequence (P00651 whole entry, looked up): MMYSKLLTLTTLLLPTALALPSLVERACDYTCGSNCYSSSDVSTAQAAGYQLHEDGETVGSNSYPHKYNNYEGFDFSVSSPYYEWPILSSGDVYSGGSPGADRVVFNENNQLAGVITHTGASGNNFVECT
IDE inh confirm: cellular human IDE inhibition, confirmation. shares compounds with IDE cell inh. HEK cells, FAbetaB cleavage, fluorescence polarization. inhibition, % at 5.59 µM. actives 51% (n = 1,200);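 active means mean inhibition across triplicate wells above the cutoff set by the earlier primary insulin-degrading enzyme screen, cut at about 16% in these data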;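 further: 0% = DMSO wells and 100% = 60 µM reference IDE inhibitor Ii1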
HEK293 tox: kills HEK cells in IDE inhibitor counter-screen; shares compounds with IDE cell inh; HEK293 cytotoxicity, ATP luminescence; inhibition, % at 5.59 µM; actives 28% (n = 1,200); AID 449730; in the data active means inhibition above about 22%;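 further: 0% = vehicle wells and 100% = reference cytotoxic drug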
HNF4a DNA conf: change in binding of human HNF4 alpha to DNA, retest | shares compounds with HNF4A DNA FP | HNF4A-FITC DNA binding, fluorescence polarization, 1 h | activity change, % at 12.5 µM | actives 99% (n = 210) | AID 1224897; call rule not given here
Active calls of the source: *; nt = no result given.

SMILES | HNF4A DNA FP | TPT1 inhibitor | IDE cell inh | TbMetRS inhib | CSN deneddyl inh | IDE cell activ | TPT1 inh confirm | RNase T1 inh | HNF4a DNA conf | others
CC(=O)Nc1ccc(S(=O)(=O)NCc2nc(-c3cccc(C)c3)no2)cc1 | 62* | 41* | -2 | 1 | 16 | 2 | 73* | 80* | 64*
Cc1cc(N/N=C/c2ccc(F)cc2)nc(-n2nc(C)cc2C)n1 | 4 | -1 | 11 | 1 | -2 | nt | nt | nt | nt
CN1C(=O)/C(=C\C=C2/CCCN2C)N(C)C1=S | 62* | 60* | 0 | -1 | -1 | -6 | 88* | 102* | 93*
CN(C)c1ccc(/C=C/c2ccc3ccccc3[n+]2C)cc1 | 12 | 5 | 4 | -3 | 9 | 0 | nt | nt | nt
CC(C)CC(C)NNC(=O)c1cc2ccccc2[nH]1 (stereo not given) | 0 | -3 | 1 | 0 | -1 | 5 | nt | nt | nt
COc1ccccc1C1NC(=O)NC(C)=C1C(=O)OCC1CCCCC1 (stereo not given) | -1 | nt | nt | 0 | -1 | nt | nt | nt | nt
O=S(=O)(Nc1ccccn1)c1ccc(Cl)c2ccccc12 | -3 | -2 | 1 | -1 | -17 | 5 | nt | nt | nt
N#CCC(=O)Nc1ccc(C(=O)NCC(c2ccco2)N2CCCCC2)cc1 (stereo not given) | 67* | 48* | 2 | -2 | 42* | -1 | 56* | 66* | 44*
CN1/C(=C/c2cccc[n+]2CCO)Sc2ccccc21 | 5 | 2 | 12 | 1 | -2 | -5 | nt | nt | nt
COc1ccc(N/C=C/c2nc(SC)nnc2C)cc1 | 45* | 111* | 4 | 0 | 28 | -13 | 108* | 111* | 62*
COc1ccc(NC(=O)CN(C)C(=O)CSc2nc3ccccc3s2)cc1 | 43* | 36* | 14 | 0 | 21 | -1 | 36* | 45* | 46*
O=C(/C=C/c1ccc(O)cc1)c1ccccc1 | 0 | 4 | 3 | 0 | 6 | -15 | nt | nt | nt
COc1ccc(NC(=S)N(CCN2CCOCC2)Cc2cc3cc4c(cc3[nH]c2=O)OCCO4)cc1 | 4 | 0 | 9 | 0 | 5 | -6 | nt | nt | nt
CC1=Nc2ccccc2/C1=C/c1nc(-c2ccc(C)s2)oc1O | 55* | 166* | 13 | 0 | 32 | -11 | 179* | 170* | 74*
Cc1ccc(NC(=O)CSc2nnc(CNC(=O)c3ccco3)n2C)cc1 | 4 | -3 | 10 | 0 | -3 | -3 | nt | nt | nt
CN(C(=O)COC(=O)c1ccc([N+](=O)[O-])cc1N)c1ccccc1 | 43* | 84* | 4 | 1 | 42* | -5 | 75* | 82* | 92*
Cn1cccc1/C=C1\SC(=S)N(NC(=O)c2cccc(Cl)c2)C1=O | 61* | 86* | -2 | -4 | 36* | -5 | 98* | 111* | 97*
COc1ccc(N/C=C/C(=O)C(F)(F)F)cc1 | -1 | 1 | -1 | 0 | -13 | 3 | nt | nt | nt
Cc1sc2nc(CSc3nnnn3-c3ccc(Cl)cc3)[nH]c(=O)c2c1C | 38* | 31* | -4 | 0 | 34 | 4 | 40* | 49* | 33*
COCCNc1nc(NCc2ccc(NC(C)=O)cc2)c2sc(-c3ccccc3)cc2n1 | 5 | nt | nt | 0 | -6 | nt | nt | nt | nt
CN(C)c1ccc(-c2sc(Nc3ccccc3)n[n+]2-c2ccc(F)cc2)cc1 | 69* | 35* | 2 | 0 | 7 | -1 | 93* | 98* | 80*
Nc1nnc(SCc2nc3scc(-c4ccccc4)c3c(=O)[nH]2)s1 | 45* | 36* | -1 | 0 | 13 | -6 | 41* | 54* | 56*
Cc1ccccc1C(=O)/C=C1/SCC(=O)N1C | 38* | 27* | -1 | 0 | 46* | -4 | 24 | 28* | 59*
COc1ccc2c(/C=N/Nc3ccc(C(=O)O)cc3)c[nH]c2c1 | 52* | 56* | 12 | 0 | 6 | -3 | 39* | 50* | 35*
N#Cc1ccc(-c2cccnc2)nc1SCC(=O)c1ccccc1 | 46* | 67* | 23* | 2 | 30 | -41 | 66* | 74* | 49* | IDE inh confirm=42*;HEK293 tox=18
SMILES | HNF4A DNA FP | TPT1 inhibitor | IDE cell inh | TbMetRS inhib | CSN deneddyl inh | IDE cell activ | TPT1 inh confirm | RNase T1 inh | HNF4a DNA conf | others
CCOC(=O)[C@]12CCCC=C1N(Cc1ccccc1)C(=O)[C@H](CC(=O)NCC1CCCCC1)C2 | 0 | nt | nt | -1 | 2 | nt | nt | nt | nt
CN1CCc2c(sc(NC(=O)c3ccc(S(=O)(=O)N4CCCC4)cc3)c2C(N)=O)C1 | 36* | 116* | 6 | 0 | 14 | -5 | 133* | 134* | 32*
Cc1cccc(NC(=O)C(C)C(=O)c2ccccc2)c1 (stereo not given) | 3 | nt | nt | 0 | -1 | 1 | nt | nt | nt
CSc1nnc(C)c(/C=C/Nc2ccc(Cl)cc2)n1 | 59* | 154* | 3 | 0 | -1 | -3 | 121* | 117* | 55*
COC(=O)[C@H]1[C@H]2C[C@@H]3c4[nH]c5cc(OC)ccc5c4CCN3C[C@H]2C[C@@H](OC(=O)c2ccc(N)cc2)[C@@H]1OC | 43* | 62* | 1 | 0 | 12 | 4 | 86* | 91* | 65*
CC(C)c1cccc(-c2ccc3c(c2)S(=O)(=O)c2cccc(C(=O)O)c2C3=O)c1 | -2 | nt | 2 | 0 | 3 | 3 | nt | nt | nt
C=CCN1C(=O)/C(=C/c2ccc(O)cc2)S/C1=N/c1nccs1 | 45* | 73* | 119* | 0 | 44* | -111 | 93* | 92* | 69* | IDE inh confirm=94*;HEK293 tox=20
CCN(c1ccccc1)S(=O)(=O)c1ccc(N2CCN(c3ccc(O)cc3)CC2)nc1 | 3 | nt | 1 | 0 | 3 | -6 | nt | nt | nt
Cc1c(C(=O)OCC(=O)Nc2ccc(C(N)=O)cc2)cccc1[N+](=O)[O-] | 2 | 1 | 5 | 0 | 2 | 2 | nt | nt | nt
CN(C(=O)CN1C(=O)S/C(=C\c2ccc(Cl)cc2)C1=O)C1CCS(=O)(=O)C1 (stereo not given) | -4 | 0 | 1 | -1 | -2 | -4 | nt | nt | nt
